Laboratory results reported in ChEMBL document CHEMBL3603808, “Discovery and structure of a new inhibitor scaffold of the autophagy initiating kinase ULK1” (Bioorg Med Chem, 2015).

What was measured:
[1] = biological target: SRSF protein kinase 1 (Homo sapiens) (UniProt Q96SB4); experiment: Inhibition of SRPK1 (unknown origin) at 250 nM by radioactive filter-binding assay
Procedure, shortened: (§1)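 Panel profiling of one compound against 50 kinases, carried out in duplicate at the International Centre for Protein Kinase Profiling. Radioactive filter-binding format.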

[2] = biological target: Serine/threonine-protein kinase PAK 4 (Homo sapiens) (UniProt O96013); experiment: Inhibition of PAK4 (unknown origin) at 250 nM by radioactive filter-binding assay; procedure, shortened: as §1
Serine/threonine-protein kinase PAK 4 (Homo sapiens), sequence (O96013 whole entry, looked up): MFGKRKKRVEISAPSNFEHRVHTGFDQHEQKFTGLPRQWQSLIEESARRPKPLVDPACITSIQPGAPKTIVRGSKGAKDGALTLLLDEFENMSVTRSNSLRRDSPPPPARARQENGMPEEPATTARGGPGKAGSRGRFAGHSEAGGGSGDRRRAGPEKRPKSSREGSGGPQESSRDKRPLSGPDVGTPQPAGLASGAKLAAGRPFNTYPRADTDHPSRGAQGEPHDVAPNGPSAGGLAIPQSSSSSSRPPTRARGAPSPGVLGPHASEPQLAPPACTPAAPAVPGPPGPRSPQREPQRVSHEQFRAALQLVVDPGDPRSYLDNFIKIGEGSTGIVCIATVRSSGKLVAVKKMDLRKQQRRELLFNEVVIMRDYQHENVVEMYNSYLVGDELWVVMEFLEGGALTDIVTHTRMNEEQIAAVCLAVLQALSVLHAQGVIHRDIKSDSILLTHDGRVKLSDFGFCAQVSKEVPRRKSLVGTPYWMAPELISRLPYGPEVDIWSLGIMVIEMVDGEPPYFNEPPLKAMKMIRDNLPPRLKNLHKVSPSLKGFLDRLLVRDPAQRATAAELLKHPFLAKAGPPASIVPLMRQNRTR

[3] = biological target: Serine/threonine-protein kinase Sgk1 (Homo sapiens) (UniProt O00141); experiment: Inhibition of SGK1 (unknown origin) at 250 nM by radioactive filter-binding assay; procedure, shortened: as §1
[4] = biological target: Proto-oncogene tyrosine-protein kinase Src (Homo sapiens) (UniProt P12931); experiment: Inhibition of SRC (unknown origin) at 250 nM by radioactive filter-binding assay; procedure, shortened: as §1
[5] = biological target: Mitogen-activated protein kinase kinase kinase 11 (Homo sapiens) (UniProt Q16584); experiment: Inhibition of MLK3 (unknown origin) at 250 nM by radioactive filter-binding assay; procedure, shortened: as §1
Mitogen-activated protein kinase kinase kinase 11 (Homo sapiens), sequence (Q16584 whole entry, looked up): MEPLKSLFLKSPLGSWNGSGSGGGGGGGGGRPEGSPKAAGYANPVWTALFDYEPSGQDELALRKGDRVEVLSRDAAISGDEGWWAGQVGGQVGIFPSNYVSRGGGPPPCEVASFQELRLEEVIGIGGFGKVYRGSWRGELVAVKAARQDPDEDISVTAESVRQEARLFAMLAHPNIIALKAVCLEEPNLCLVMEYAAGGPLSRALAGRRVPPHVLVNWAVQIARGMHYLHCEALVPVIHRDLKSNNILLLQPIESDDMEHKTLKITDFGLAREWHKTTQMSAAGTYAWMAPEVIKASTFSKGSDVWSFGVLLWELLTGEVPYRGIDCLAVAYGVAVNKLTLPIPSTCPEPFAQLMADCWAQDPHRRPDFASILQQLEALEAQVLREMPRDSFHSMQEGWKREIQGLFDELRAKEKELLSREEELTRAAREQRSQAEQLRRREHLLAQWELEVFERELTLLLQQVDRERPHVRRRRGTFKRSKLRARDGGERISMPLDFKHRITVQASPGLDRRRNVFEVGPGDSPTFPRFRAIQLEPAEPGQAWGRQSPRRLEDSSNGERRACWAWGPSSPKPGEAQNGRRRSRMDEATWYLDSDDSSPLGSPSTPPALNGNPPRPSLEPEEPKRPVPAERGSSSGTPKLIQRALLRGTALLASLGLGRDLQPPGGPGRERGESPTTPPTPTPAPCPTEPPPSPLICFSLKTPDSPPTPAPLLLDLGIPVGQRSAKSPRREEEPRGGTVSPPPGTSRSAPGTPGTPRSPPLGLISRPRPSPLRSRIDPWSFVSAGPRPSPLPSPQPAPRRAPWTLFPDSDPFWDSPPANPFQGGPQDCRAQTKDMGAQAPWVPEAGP

[6] = biological target: Calcium/calmodulin-dependent protein kinase kinase 2 (Homo sapiens) (UniProt Q96RR4); experiment: Inhibition of CAMKKB (unknown origin) at 250 nM by radioactive filter-binding assay; procedure, shortened: as §1
Calcium/calmodulin-dependent protein kinase kinase 2 (Homo sapiens), sequence (Q96RR4 2-588 limits assumed): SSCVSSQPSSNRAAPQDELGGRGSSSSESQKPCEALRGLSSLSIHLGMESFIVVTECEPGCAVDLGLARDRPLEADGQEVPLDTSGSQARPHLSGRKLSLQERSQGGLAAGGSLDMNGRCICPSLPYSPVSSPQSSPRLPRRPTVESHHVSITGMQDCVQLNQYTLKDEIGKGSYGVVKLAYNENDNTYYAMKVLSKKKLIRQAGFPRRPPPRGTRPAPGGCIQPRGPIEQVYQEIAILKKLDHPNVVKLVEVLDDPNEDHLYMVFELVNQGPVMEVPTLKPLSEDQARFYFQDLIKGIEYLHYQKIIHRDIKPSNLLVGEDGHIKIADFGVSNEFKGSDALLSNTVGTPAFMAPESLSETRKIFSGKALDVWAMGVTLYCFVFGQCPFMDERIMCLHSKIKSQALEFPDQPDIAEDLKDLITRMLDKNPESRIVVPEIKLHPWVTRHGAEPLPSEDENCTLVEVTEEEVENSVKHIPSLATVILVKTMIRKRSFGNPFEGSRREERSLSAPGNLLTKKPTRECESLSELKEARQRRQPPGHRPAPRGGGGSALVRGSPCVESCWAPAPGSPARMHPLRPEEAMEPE

[7] = biological target: Serine/threonine-protein kinase 3 (Homo sapiens) (UniProt Q13188); experiment: Inhibition of MST2 (unknown origin) at 250 nM by radioactive filter-binding assay; procedure, shortened: as §1
Serine/threonine-protein kinase 3 (Homo sapiens), sequence (Q13188 whole entry): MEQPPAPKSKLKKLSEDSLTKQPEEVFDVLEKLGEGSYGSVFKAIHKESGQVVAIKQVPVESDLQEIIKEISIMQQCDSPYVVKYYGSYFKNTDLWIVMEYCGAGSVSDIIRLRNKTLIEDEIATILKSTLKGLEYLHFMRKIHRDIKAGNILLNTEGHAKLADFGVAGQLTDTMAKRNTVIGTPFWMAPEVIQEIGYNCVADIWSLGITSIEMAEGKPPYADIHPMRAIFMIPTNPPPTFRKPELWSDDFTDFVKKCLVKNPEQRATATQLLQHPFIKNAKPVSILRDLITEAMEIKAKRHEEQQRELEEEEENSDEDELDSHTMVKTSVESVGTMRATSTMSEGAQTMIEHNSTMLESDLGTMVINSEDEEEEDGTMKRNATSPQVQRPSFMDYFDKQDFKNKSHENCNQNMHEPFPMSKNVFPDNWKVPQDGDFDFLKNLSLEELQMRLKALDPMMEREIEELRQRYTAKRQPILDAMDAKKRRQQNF

[8] = biological target: High affinity nerve growth factor receptor (Homo sapiens) (UniProt P04629); experiment: Inhibition of TRKA (unknown origin) at 250 nM by radioactive filter-binding assay; procedure, shortened: as §1
High affinity nerve growth factor receptor (Homo sapiens), sequence (P04629 33-796 limits assumed): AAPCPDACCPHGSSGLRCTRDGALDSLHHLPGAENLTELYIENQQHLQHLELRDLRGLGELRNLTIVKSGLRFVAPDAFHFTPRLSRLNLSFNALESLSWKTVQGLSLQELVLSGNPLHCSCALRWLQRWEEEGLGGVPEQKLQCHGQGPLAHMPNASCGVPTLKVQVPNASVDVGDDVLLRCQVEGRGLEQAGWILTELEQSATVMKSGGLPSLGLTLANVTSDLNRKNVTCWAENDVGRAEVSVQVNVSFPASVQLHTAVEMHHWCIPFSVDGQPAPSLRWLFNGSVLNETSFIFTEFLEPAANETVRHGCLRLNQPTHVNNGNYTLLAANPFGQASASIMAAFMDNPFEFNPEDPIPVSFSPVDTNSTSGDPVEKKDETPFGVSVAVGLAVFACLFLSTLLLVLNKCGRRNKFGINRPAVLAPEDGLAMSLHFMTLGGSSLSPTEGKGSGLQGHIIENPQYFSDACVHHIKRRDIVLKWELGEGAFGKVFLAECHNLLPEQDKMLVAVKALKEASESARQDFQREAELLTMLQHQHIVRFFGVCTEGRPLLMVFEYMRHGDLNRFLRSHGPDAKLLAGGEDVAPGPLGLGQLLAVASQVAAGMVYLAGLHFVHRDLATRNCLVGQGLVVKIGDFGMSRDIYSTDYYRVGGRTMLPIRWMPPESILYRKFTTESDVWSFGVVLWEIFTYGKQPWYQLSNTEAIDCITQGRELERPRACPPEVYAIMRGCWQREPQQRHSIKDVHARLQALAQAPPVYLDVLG

[9] = biological target: Tyrosine-protein kinase JAK2 (Homo sapiens) (UniProt O60674); experiment: Inhibition of JAK2 (unknown origin) at 2 uM by radioactive filter-binding assay; procedure, shortened: as §1
Tyrosine-protein kinase JAK2 (Homo sapiens), sequence (O60674 whole entry): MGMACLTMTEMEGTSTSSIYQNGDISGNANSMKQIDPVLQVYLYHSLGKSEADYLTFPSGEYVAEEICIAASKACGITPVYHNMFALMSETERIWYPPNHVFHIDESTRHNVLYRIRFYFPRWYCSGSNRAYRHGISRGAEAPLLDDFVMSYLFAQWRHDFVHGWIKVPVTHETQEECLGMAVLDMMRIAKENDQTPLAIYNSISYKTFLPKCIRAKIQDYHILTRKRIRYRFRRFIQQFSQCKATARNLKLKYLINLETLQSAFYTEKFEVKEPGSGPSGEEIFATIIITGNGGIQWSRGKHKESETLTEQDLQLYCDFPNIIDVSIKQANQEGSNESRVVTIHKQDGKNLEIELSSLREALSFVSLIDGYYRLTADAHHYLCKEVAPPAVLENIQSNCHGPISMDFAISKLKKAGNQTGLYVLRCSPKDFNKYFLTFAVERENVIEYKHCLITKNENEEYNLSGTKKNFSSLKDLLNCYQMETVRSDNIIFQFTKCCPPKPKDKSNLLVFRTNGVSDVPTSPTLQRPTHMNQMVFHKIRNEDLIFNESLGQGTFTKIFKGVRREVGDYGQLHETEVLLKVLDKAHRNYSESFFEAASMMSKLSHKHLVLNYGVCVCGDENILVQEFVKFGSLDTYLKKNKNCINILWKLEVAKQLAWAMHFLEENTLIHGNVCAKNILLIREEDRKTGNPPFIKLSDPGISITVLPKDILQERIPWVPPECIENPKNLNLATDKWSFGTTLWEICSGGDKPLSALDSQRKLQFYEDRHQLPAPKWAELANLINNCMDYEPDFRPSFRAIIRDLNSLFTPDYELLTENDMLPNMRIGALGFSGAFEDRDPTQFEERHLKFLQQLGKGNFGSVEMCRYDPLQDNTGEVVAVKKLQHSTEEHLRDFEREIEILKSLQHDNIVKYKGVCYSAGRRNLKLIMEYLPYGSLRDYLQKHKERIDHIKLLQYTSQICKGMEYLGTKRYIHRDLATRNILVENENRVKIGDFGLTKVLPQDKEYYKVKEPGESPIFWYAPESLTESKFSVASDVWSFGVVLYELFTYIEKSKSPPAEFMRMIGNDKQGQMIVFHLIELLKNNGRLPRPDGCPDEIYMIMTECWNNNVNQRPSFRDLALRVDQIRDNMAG

[10] = biological target: AMP-activated protein kinase, AMPK (Homo sapiens) (UniProt P54646+O43741+P54619+Q9UGJ0+Q9Y478+Q13131+Q9UGI9); experiment: Inhibition of AMPK (unknown origin) at 2 uM by radioactive filter-binding assay; assay type: protein-complex assay; procedure, shortened: as §1

SRSF protein kinase 1 (Homo sapiens), sequence (Q96SB4 whole entry): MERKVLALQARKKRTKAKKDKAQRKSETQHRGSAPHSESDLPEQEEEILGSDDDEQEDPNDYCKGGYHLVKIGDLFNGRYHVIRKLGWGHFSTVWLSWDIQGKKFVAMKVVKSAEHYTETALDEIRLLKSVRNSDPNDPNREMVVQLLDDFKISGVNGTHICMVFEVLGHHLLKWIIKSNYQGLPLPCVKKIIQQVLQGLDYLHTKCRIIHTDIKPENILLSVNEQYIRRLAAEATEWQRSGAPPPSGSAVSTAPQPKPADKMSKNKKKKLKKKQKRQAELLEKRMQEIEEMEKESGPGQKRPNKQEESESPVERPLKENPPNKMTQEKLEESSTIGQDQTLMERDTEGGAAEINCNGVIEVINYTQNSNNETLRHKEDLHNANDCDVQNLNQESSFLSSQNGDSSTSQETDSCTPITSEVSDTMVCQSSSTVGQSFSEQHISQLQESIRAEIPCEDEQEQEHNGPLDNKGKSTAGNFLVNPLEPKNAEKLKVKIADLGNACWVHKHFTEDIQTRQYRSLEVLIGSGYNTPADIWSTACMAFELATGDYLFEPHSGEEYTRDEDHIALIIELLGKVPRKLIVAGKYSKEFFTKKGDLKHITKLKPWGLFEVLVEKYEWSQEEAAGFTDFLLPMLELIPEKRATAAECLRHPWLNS

inhibition [1] [%]	inhibition [2] [%]	inhibition [3] [%]	inhibition [4] [%]	inhibition [5] [%]	inhibition [6] [%]	inhibition [7] [%]	inhibition [8] [%]	inhibition [9] [%]	inhibition [10] [%]	Compound
> 80	> 80	> 80	> 80	> 80	> 80	> 80	> 80	–	–	c1ccc2c(Nc3cc(C4CCC4)[nH]n3)nc(Nc3ccc4[nH]cnc4c3)nc2c1
–	–	–	–	–	–	–	–	> 80	> 80	NCCCNc1nc(Nc2cccc(NC(=O)N3CCCC3)c2)ncc1I
